Assay outcomes from PubChem BioAssay.
Arbovirus anti: antivirals against arbovirus infection. arbovirus infection cell-based antiviral screen. inhibition, % at 10 µM. 200,000 tested, 0.37% active. AID 1251; in the data active = inhibition above about 30%
TNAP inh no acc: blocks human TNAP activity with no phosphate acceptor present | P05186 | purified TNAP, CDP-star luminescence, 30 min | inhibition, % at 20 µM | 200,000 tested, 0.26% active | AID 1012;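 active = tissue-nonspecific alkaline phosphatase inhibition above about 50% at 20 µM in the single-dose screen, limit read from the data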;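 also: 0% = DMSO negative control and 100% = EDTA positive control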
Target sequence (P05186 whole entry, looked up): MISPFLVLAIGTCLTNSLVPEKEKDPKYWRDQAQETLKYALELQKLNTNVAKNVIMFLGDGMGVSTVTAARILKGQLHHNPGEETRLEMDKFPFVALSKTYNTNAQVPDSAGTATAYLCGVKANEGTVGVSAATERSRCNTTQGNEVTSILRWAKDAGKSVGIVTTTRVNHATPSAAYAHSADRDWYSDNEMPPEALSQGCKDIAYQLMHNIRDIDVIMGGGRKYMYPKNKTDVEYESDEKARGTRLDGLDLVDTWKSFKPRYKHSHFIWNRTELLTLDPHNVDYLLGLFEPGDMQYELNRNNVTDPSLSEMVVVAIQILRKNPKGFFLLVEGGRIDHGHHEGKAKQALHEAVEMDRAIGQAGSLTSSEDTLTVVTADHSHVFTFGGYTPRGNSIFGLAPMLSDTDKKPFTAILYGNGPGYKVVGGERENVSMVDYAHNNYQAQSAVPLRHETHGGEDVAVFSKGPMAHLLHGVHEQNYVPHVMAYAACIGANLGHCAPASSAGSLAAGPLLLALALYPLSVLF
WT yeast gro inh: growth inhibition of WT yeast, mitochondrial fusion screen; mitochondrial fusion phenotypic screen, WT strain; inhibition, % at 10 µM; 190,000 tested, 2.1% active; in the data active = inhibition above about 58%; tested in S. cerevisiae
TNAP act hi DEA: increases human TNAP activity under high phosphate acceptor concentration; AID 1136; 200,000 tested, under 10 active; purified TNAP, CDP-star luminescence, 1 M DEA, 30 min; active compounds read high; 0 = EDTA background, 1 = DMSO-only activity; activation factor at 20 µM; P05186;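 active = activation factor at least 2 at 20 µM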
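Measured by: Luminescent substrate turnover signal | Test system: Human TNAP | Input: TNAP 1/800 final | Dosing: 20 µM single point | Schedule: 30 min, room temperature | Controls: EDTA wells as negative control, DMSO wells as positive control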
TNAP inh hi DEA: inhibitors of human TNAP at high phosphate acceptor concentration; purified TNAP, CDP-star luminescence, 1 M DEA; AID 1135; P05186; inhibition, % at 20 µM; 200,000 tested, 0.03% active;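 active = over 50% inhibition of tissue-nonspecific alkaline phosphatase at 20 µM in the single-dose screen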;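 also: plate controls were DMSO wells for no effect and EDTA-quenched wells as full inhibition for full effect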
Active calls of the source: *; nt = no result given. Only some compounds are listed: those with a hit (about 2.6% of all), similar ones and a draw of the others.

SMILES	Arbovirus anti	TNAP inh no acc	WT yeast gro inh	TNAP act hi DEA	TNAP inh hi DEA
OCCC1CN(Cc2ccccc2OC2CCCC2)CCN1Cc1ccsc1 (stereo not given)	-2.3	-4.1	13.3	1	-1.5
COc1ccc(-n2cc(C#N)c(=O)[nH]c2=O)cc1	-2.5	-9.0	4.8	1.1	-5.4
S=C(Nc1cccc(Cl)c1)NC1CCCCC1	19.2	-5.2	45.3	1	-0.1
CCOC(=O)c1c(C)oc2c1c(C(c1ccccc1)N1CCOCC1)c(O)c1ccccc12 (stereo not given)	-37.5	0.3	67.2*	1	-2.4
CCOc1ccc(-n2cc(-c3ccccc3)c3c(=O)[nH]cnc32)cc1	-14.2	0.7	29.4	1.1	-5.3
Cc1cc(Cl)ccc1OCC(=O)NN1C(=O)C2C3C=CC(C3)C2C1=O (stereo not given)	17.8	-3.1	-10.0	1.1	-7.1
Cc1ccc(NC(=O)CSc2nc3ccccc3c(=O)n2CCCC(=O)NCCCN2CCOCC2)cc1	-6.4	-3.5	3.2	1.1	-6.2
NCc1ccccc1COc1ccccc1	9.0	-6.0	0.6	1	-3.6
COc1ccccc1OCC(=O)Nc1ccccc1C(=O)NCc1ccco1	-3.4	-9.4	-1.1	1	0.8
COc1ccccc1CNC(=S)NC1CCCCC1	23.5	-10.7	53.2	1	-2.7
O=C(Nc1ccc(N2CCCCC2)c(Cl)c1)c1ccc2c(c1)OCCO2	-24.7	-6.8	68.5*	1	-1.2
O=[N+]([O-])c1ccc(NCCCNS(=O)(=O)c2ccc(Cl)cc2)c(Cl)c1	6.9	-4.6	60.0*	1	-0.3
CN(C)/C=C(\C=N\OCc1ccc(Cl)cc1Cl)C(=O)Nc1ccc(Cl)c(Cl)c1	-37.6	-0.8	83.6*	1	-3.8
C/C(=N\NC(=S)NC1CCCCC1)c1c(F)cccc1F	8.9	-23.3	74.4*	1	1.0
COc1ccc(NC(=O)CN2C(=O)CSC(C)C2=O)cc1 (stereo not given)	-1.7	-14.3	-13.6	1	-1.9
COc1ccc(CCNC(=O)c2ccc(CNS(=O)(=O)c3cc(C)ccc3C)cc2)cc1OC	-12.4	-3.7	7.1	1.1	-5.5
CC(C)(C)NC(=O)CN(C(=O)C(=O)Nc1ccc2c(c1)OCCO2)C(C)(C)C	0.4	-7.7	-13.1	1.1	-5.7
O=C(CSc1nnnn1-c1cccnc1)NCc1cccs1	2.1	-4.3	-5.8	1	-4.8
O=C(Nc1nc2ccc(F)cc2s1)c1ccccn1	-25.8	-121.5	79.4*	1	-0.1
S=c1[nH]ncn1/N=C/c1cccc(Oc2ccccc2)c1	-3.4	10.7	72.9*	1	0.1
CC(=O)c1ccc(NC(=S)Nc2ccc(Br)c(Cl)c2)cc1	-34.6	-0.2	76.7*	1.1	-6.3
O=C(C1CCN(Cc2cccs2)CC1)N1CCN(Cc2ccc3c(c2)OCO3)CC1	-7.5	-3.0	-10.4	1	1.5
CCN(CC)S(=O)(=O)c1ccc(N2CCN(S(=O)(=O)c3ccc4c(c3)OCCO4)CC2)nc1	3.2	-9.3	-12.5	1	-2.9
Brc1cnc(N2CCCCC2)nc1N1CCOCC1	16.0	-2.6	58.7*	1	-4.8
C#CCSc1ncc(S(=O)(=O)c2ccccc2)c(=O)[nH]1	30.1*	5.6	-4.2	1	-2.6
SMILES	Arbovirus anti	TNAP inh no acc	WT yeast gro inh	TNAP act hi DEA	TNAP inh hi DEA
COc1ccc(-c2cc(=O)[nH][nH]2)cc1	-0.8	-13.5	-5.0	1	-3.7
CC1CN(C(=O)Nc2cccc(Cl)c2)C2(CCCCCC2)O1 (stereo not given)	-12.6	-11.3	19.3	1	-0.1
Cc1ccc(S(=O)(=O)CCC(=O)OCC(=O)NCc2ccc(Cl)cc2)cc1	1.7	1.3	10.5	1	1.7
O=C(COc1cccnc1[N+](=O)[O-])Nc1cccc(S(=O)(=O)N2CCCCC2)c1	-7.0	5.1	4.3	1	-0.7
N#CC(C#N)=Cc1cc2ccccc2nc1N1CCCCC1	32.0*	-9.6	-26.9	1	-4.0
COC(=O)c1cc(-c2ccc(OC)cc2)n[nH]1	-0.7	94.3*	-6.5	1	-4.7
Fc1ccc(F)c(C2=NNC(=Nc3ccccc3F)SC2)c1	-23.0	-2.6	63.2*	0.9	5.0
COCCNc1nc(-c2ccccc2)nc2ccccc12	-1.7	-3.0	1.2	1	4.0
Cc1cc(C)nc(NN2C(=O)/C(=C/c3ccccc3)SC2=S)n1	-2.8	41.9	3.8	1	1.4
COc1ccc(Cc2nn[nH]n2)cc1	5.3	-7.3	91.4*	1.1	-5.0
NC(=O)[C@@H]1CCOc2c(I)cc([N+](=O)[O-])cc2C(=O)N[C@@H](CO)C(=O)NCC(=O)N1	-0.7	-10.4	-4.4	1	-1.4
CCCC/C(O)=C1\C(=O)CC(C)(C)CC1=NCCCCCC(=O)O	22.3	-5.1	-6.3	1	0.8
COc1ccc2c(C)cc(Sc3nnnn3-c3ccccc3)nc2c1	30.9*	-10.5	12.5	1	-3.1
CC(C)(C)c1ccccc1NC(=S)NC1CCCCC1	5.6	-2.6	66.2*	1	-0.8
CCNC(=S)N/N=C/c1cn(Cc2ccccc2F)c2ccccc12	-3.8	-15.9	22.7	1	-0.1
CCC1CCCCN1Cc1ccc(N)cc1 (stereo not given)	0.8	3.2	-0.7	1	-0.9
CC(C)CNC(=S)Nc1ccc(Oc2ccccc2)cc1	-5.5	0.3	62.8*	1.1	-5.2
O=C(OCC(=O)N1CCN(C(=O)c2ccco2)CC1)c1cn(-c2ccccc2)nc1-c1ccccc1	-4.4	-10.4	80.2*	1.1	-10.2
Cc1ccc(N2C(=O)C3ON(c4ccccc4)C(c4ccncc4)C3C2=O)c(C)c1 (stereo not given)	1.7	-10.7	5.6	1	-3.2
O=C(COc1ccccc1C(=O)N/N=C\c1ccc(O)c(O)c1)N/N=C/c1ccc(O)c(O)c1	-8.1	92.4*	9.5	0.4	59.9*
O=C(O)CC(NC(=O)C12CC3CC(CC(C3)C1)C2)c1ccc(OC2CCCC2)cc1 (stereo not given)	2.8	-11.2	1.8	1	-0.8
CCOC(=O)c1cc(-c2ccc(C)o2)n[nH]1	-0.3	68.5*	4.0	1	0.4
Cc1cc(C)n2nc(SCCOc3ccccc3F)nc2n1	-7.7	-12.3	-17.4	1	-2.8
COC(=O)c1cc(COc2ccc3c(c2)oc(=O)c2ccccc23)c(C)o1	-10.9	-13.5	9.2	1.1	-5.4
NC(=O)c1cc([N+](=O)[O-])ccc1NCc1cccnc1	37.0*	9.0	-9.6	1	3.9
SMILES	Arbovirus anti	TNAP inh no acc	WT yeast gro inh	TNAP act hi DEA	TNAP inh hi DEA
Cc1nc(-c2ccccc2)sc1-c1nc(-c2ccncc2)ncc1S(=O)(=O)c1ccccc1	-21.1	-10.6	77.6*	1	-4.8
O=C(Nc1nnc(-c2ccc(F)cc2)o1)c1cccc([N+](=O)[O-])c1	-7.3	-67.6	75.8*	1	-2.6
CCc1c(C)[nH]c2nc3ccccc3n2c1=O	-0.8	51.1*	-14.5	1	-0.7
Cc1nn(-c2cccc(Cl)c2)c2nc(-c3ccncc3)cc(C(=O)N3CCOCC3)c12	-20.2	5.3	4.2	1	-3.5
CCNC(=O)CSc1nnc(-c2cc(-c3ccc(Cl)cc3)nc3ccccc23)o1	-10.6	3.3	9.7	1	1.7
CNC(=S)N(CCc1c(C)[nH]c2ccc(C)cc12)Cc1cccs1	-16.8	-12.1	65.3*	1.1	-5.0
O=C(O)c1ccccc1Nc1ccc([N+](=O)[O-])cc1	37.1*	12.0	-6.2	0.8	15.9
